Data on 5 compounds can be found in publication PMC11776411 (Journal of Hepatocellular Carcinoma, 2025).

The subject of one assay is HepG2 cells. Briefly: MTT cell viability assay, HepG2. In kind it is cell-based, human. As to conditions: for IC50: Homo sapiens, HepG2, 72 h, read-out: IC50 (μM) HepG2. (Tetrazolium assays rely on reduction of a dye to a coloured formazan, in cell work by metabolically active cells.)
The test system of assay [1] is Huh7 cells. Briefly: MTT cell viability assay, Huh7. In kind it is cell-based, human. As to conditions: for IC50: Homo sapiens, Huh-7, 72 h, read-out: IC50 (μM) Huh7.
The subject of the next assay is Hep3B cells. The assay is described as follows: MTT cell viability assay, Hep3B. The format is cell-based, human. The note with it: for IC50: Homo sapiens, Hep3B, 72 h, read-out: IC50 (μM) Hep3B.
In assay [2] the test system is LO2 cells (normal human hepatocytes). The assay is described as follows: MTT cytotoxicity assay, normal liver cells LO2. In kind it is cell-based. The note with it: L02, 72 h, read-out: IC50 (μM) LO2. In short, it runs like this: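 LO2 normal human hepatocytes were grown in DMEM with 10% FBS and seeded at 5×10^3 cells per well overnight. Test compound was added at 0.1, 0.3, 1, 3, 10, 30 and 100 μM for up to 72 h. Viability was read by MTT: 0.5 mg/mL for 4 h, medium removed, DMSO added, absorbance measured. Experiments were repeated at least three times.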

Assay [3] concerns Huh7 cells. Briefly: Ferroptosis inhibitor. In kind it is cell-based, human. The note with it: Huh7, co-treated with 10 μM 6c for 72 h.
The test system of assay [4] is Huh7 cells. Briefly: NAC intervention experiment. In kind it is cell-based, human. The note with it: 5 or 10 mm N-acetylcysteine with 10 μM 6c for 24, 48, 72 h.

Structures are written as SMILES. A value given as a limit tells only on which side of the number the result lay.

A word on the IC50: it is the point on the concentration scale where inhibition reaches its midpoint. With `C[C@H]1[C@H](OC(=O)CCC(=O)O)O[C@@H]2O[C@@]3(C)CC[C@H]4[C@H](C)CC[C@@H]1[C@@]24OO3` [AS, Artesunate], the IC50 in the assay with HepG2 cells is 42.8 ± 1.44 µM; with Huh7 cells [1], 47.5 ± 1.39 µM; in the assay with Hep3B cells it was 44.2 ± 2.16 µM; in assay [2] it was 72.3 ± 1.37 µM. In the assay on HepG2 cells (SI1 = IC50 LO2/IC50 HepG2), the “Selectivity Index SI 1” value is recorded as 1.7. Besides, the “Selectivity Index SI 2” value in the assay with Huh7 cells [1] (SI2 = IC50 LO2/IC50 Huh7) is recorded as 1.5. Also, in the assay with Hep3B cells (SI3 = IC50 LO2/IC50 Hep3B), the “Selectivity Index SI 3” value worked out at 1.6.
On to `CNC(=O)c1cc(Oc2ccc(N)cc2)ccn1` [Compound 1, 4-(4-aminophenoxy)-N-methyl-2-pyridinecarboxamide], for which the half-maximal inhibitory concentration (IC50) with Huh7 cells [1] and in the assay with Hep3B cells was greater than 100 µM each time.
As to `Clc1cccc(CN=C2Nc3ccccc3NC23CCNCC3)c1` [Liproxstatin-1], the “reversal of 6c-induced cell death” value with Huh7 cells [3] is recorded as “reversed cell death in a concentration-dependent manner”.
`CC(=O)N[C@@H](CS)C(=O)O` [N-acetylcysteine]: the “reversal of 6c inhibition of proliferation” value in the assay with Huh7 cells [4] is “reversed the inhibitory effect of 6c on proliferation of Huh7 cells in time- and concentration-dependent manner”.
Turning to `CNC(=O)c1cc(Oc2ccc(NC(=O)Nc3ccc(Cl)c(C(F)(F)F)c3)cc2)ccn1` [Sorafenib], the concentration for half-maximal inhibition (IC50) worked out at 6.45 ± 0.32 µM in the assay with HepG2 cells, 3.09 ± 0.08 µM in the assay with Huh7 cells [1] and 8.63 ± 0.12 µM in assay [2].
